Source: ChEMBL document CHEMBL1132478, “Design and synthesis of novel alpha(1)(a) adrenoceptor-selective antagonists. 3. Approaches to eliminate opioid agonist metabolites by using substituted phenylpiperazine side chains” (J Med Chem, 1999)
Values joined by “and” are separate entries in the source; they are usually repeats but may differ in a detail not shown here. Identical values can stand only once.

What was measured:
[1] = target: T1, Alpha-1D adrenergic receptor (Homo sapiens, UniProt P25100); assay: In vitro binding affinity against Alpha-1D adrenergic receptor at recombinant human receptor.; conditions: in the assay text read “at recombinant human receptor” for “of human liver microsomes”
T1 sequence (P25100 whole entry): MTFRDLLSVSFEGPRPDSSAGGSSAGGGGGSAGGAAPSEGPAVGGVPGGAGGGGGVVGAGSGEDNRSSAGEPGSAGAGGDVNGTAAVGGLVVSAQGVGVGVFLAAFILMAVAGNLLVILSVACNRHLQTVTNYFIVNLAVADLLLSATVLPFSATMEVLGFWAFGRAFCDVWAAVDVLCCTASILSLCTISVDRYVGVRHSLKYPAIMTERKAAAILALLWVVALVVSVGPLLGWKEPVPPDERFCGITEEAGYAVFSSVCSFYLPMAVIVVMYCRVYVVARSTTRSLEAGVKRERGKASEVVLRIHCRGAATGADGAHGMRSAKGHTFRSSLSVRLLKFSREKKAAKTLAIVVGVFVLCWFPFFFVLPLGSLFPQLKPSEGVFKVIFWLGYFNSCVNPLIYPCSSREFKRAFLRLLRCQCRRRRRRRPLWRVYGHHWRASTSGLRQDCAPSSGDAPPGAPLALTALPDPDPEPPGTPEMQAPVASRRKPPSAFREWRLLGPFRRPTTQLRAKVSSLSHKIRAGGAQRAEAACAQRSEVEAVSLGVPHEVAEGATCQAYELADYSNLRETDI
Outline: (§1)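 Radioligand displacement on membranes from cultured cells expressing recombinant human α1a, α1b or α1d adrenoceptors, using [³H]prazosin as radioligand; Ki values reported.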

[2] = target: T2, Alpha-1A adrenergic receptor (Homo sapiens, UniProt P35348); assay: In vitro binding affinity against Alpha-1A adrenergic receptor […].; outline: as §1
T2 sequence (P35348 whole entry): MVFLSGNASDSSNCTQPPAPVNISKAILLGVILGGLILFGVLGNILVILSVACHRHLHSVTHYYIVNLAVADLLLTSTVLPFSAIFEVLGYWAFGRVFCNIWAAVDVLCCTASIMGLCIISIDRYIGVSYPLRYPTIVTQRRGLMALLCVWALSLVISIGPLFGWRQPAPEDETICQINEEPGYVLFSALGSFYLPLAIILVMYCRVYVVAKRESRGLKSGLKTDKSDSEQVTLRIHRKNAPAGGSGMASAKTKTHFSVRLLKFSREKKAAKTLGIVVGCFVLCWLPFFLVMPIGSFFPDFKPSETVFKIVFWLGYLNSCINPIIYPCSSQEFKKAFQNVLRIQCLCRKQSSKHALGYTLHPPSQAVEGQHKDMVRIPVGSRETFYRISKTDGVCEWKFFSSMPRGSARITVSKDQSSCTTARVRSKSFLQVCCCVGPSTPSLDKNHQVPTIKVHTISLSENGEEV

[3] = Fold selectivity against alpha 1A adrenergic receptor over alpha 2A, 2B and 2C adrenergic receptors
Outline: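 Ki ratio derived from radioligand displacement at recombinant human adrenoceptors: α1a with [³H]prazosin, and α2a, α2b and α2c with [³H]rauwolscine, on membranes from cultured cells.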

[4] = target: T3, Alpha-1B adrenergic receptor (Homo sapiens, UniProt P35368); assay: In vitro binding affinity against Alpha-1B adrenergic receptor at recombinant human receptor.
T3 sequence (P35368 whole entry): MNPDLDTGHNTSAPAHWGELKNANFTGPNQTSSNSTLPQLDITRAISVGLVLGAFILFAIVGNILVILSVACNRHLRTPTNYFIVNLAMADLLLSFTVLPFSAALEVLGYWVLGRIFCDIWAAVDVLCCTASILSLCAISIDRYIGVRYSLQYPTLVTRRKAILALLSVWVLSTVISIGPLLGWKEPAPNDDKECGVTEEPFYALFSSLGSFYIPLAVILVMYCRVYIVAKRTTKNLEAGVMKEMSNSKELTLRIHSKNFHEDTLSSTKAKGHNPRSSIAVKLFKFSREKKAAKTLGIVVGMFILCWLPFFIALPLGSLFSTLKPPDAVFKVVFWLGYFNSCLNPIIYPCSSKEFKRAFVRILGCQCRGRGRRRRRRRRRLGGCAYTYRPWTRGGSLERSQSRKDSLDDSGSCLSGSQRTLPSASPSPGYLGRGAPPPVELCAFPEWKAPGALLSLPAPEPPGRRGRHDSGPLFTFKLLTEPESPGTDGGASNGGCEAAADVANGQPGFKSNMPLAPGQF

[5] = oral bioavailability in dog; assay type: ADME, organism-based, Canis lupus familiaris; conditions: in vivo
[6] = oral bioavailability in rat; assay type: ADME, organism-based; conditions: in vivo
Outline: (§2)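 In rats, the compound was given at 3 mg/kg iv and 10 mg/kg po. Plasma AUC was measured for each route, with oral bioavailability and plasma half-life derived from the plasma profiles.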

[7] = organism: Rattus norvegicus; assay: Duration of action in rat.; assay type: ADME, organism-based; conditions: in vivo
Outline: (§3)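 In rats, phenylephrine-induced contraction of the prostate was measured in vivo. Antagonist potency is expressed as AD₅₀ in µg/kg. Duration of action is given in hours.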

[8] = Plasma half life in dog; assay type: ADME, organism-based, Canis lupus familiaris
[9] = Plasma half life in rat; assay type: ADME, organism-based; outline: as §2
[10] = target: T4, Alpha-1A adrenergic receptor (Rattus norvegicus) (UniProt P43140); assay: (§4) Binding affinity radioligand)
T4 sequence (whole entry): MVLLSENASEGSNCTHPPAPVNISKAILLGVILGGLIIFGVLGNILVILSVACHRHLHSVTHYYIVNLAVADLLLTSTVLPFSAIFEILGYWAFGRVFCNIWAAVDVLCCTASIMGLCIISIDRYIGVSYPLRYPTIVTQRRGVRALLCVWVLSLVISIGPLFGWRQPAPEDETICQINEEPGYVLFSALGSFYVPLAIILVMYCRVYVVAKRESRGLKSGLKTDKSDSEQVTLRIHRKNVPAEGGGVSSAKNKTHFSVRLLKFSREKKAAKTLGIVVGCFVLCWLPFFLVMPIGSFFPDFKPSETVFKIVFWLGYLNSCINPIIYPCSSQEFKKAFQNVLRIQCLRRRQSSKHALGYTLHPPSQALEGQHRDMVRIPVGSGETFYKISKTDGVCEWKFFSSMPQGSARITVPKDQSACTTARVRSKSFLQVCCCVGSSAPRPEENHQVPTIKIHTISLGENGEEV

[11] = target: Mu-type opioid receptor (Homo sapiens, UniProt P35372); assay: Binding affinity against opioid receptor using [3H]-DAMGO as radioligand.
[12] = organism: Rattus norvegicus; assay: Inhibition of phenylephrine induced contraction of the rat prostate.; assay type: functional, Prostate gland; outline: as §3
[13] = target: Adrenergic receptor alpha-1 (Rattus norvegicus) (UniProt P15823+P23944+P43140); assay: as §4; assay type: protein assay
Chain of Adrenergic receptor alpha-1 (Rattus norvegicus) (P15823 whole entry, looked up, one chain of several): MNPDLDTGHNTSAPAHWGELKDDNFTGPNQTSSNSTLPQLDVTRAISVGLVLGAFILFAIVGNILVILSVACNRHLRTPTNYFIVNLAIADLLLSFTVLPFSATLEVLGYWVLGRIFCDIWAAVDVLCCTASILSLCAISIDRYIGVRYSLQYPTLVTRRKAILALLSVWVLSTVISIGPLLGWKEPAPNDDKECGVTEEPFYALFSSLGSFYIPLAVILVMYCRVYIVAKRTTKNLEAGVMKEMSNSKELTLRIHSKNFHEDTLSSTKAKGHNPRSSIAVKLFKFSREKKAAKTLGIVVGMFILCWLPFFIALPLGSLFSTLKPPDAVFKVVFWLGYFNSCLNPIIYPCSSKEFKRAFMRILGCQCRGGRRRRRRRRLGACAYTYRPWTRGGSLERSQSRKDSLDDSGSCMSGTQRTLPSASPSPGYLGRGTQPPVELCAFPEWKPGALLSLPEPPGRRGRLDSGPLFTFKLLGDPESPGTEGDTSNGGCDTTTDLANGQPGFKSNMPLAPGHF
Chain of Adrenergic receptor alpha-1 (Rattus norvegicus) (P23944 whole entry, looked up, one chain of several): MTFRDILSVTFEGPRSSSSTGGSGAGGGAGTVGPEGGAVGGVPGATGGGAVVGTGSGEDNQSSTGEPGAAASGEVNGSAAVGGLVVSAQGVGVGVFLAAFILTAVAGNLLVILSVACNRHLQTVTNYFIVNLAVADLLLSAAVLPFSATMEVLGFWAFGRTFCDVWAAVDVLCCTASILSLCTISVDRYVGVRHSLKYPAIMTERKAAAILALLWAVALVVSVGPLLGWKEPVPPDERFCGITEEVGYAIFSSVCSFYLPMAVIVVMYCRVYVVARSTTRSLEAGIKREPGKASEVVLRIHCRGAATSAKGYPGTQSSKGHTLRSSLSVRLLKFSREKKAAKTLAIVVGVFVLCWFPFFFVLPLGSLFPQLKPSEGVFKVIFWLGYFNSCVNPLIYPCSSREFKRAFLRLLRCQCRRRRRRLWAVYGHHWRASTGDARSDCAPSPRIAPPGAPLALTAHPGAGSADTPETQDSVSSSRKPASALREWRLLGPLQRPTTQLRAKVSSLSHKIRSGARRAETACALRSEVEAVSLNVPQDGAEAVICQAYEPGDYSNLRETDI

Chain of Mu-type opioid receptor (P35372 whole entry): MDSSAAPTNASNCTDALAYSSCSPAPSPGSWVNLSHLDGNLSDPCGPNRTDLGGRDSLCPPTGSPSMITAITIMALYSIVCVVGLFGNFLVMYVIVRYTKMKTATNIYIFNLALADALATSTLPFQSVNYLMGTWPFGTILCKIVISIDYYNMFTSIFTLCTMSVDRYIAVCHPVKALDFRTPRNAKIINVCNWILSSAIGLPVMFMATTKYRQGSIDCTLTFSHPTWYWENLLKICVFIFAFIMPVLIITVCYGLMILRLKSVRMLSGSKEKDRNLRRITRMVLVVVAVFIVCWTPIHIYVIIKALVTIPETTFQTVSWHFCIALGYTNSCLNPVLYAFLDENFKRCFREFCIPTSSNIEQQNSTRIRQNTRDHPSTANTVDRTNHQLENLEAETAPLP

| Ki [1] | Ki [2] | Fold selectivity [3] | Ki [4] | SMILES | also measured |
| --- | --- | --- | --- | --- | --- |
| 28 nM | 0.05 nM | > 1600 | 13 nM | COC(=O)C1=C(C)NC(=O)N(C(=O)NCCCN2CCN(c3ccccc3[N+](=O)[O-])C[C@H]2C)C1c1ccc(F)c(F)c1 (some centres not stated) |  |
| 140 nM | 0.3 nM | > 430 | 58 nM | COC(=O)C1=C(C)NC(=O)N(C(=O)NCCCN2CCN(c3ccccc3C(N)=O)CC2)C1c1cc(F)c(F)c(F)c1 (configuration not stated) |  |
| 14 nM | 0.2 nM | > 190 | 15 nM | COC(=O)C1=C(C)NC(=O)N(C(=O)NCCCN2CCN(c3ccccc3Cl)CC2)C1c1ccc(F)c(F)c1 (configuration not stated) |  |
| 120 nM | 4.9 nM | > 60 | 43 nM | COC(=O)C1=C(C)NC(=O)N(C(=O)NCCCN2CCN(c3cccc(C(F)(F)F)c3)CC2)C1c1ccc(F)c(F)c1 (configuration not stated) |  |
| 390 nM | 0.4 nM | > 160 | 220 nM | CC(=O)C1=C(C)NC(=O)N(C(=O)NCCCN2CCN(c3ccccc3C(N)=O)CC2)C1c1cc(F)c(F)c(F)c1 (configuration not stated) |  |
| 610 nM | 16 nM | > 20 | 510 nM | COC(=O)C1=C(C)NC(=O)N(C(=O)NCCCN2CCN(c3ccc(OC)cc3C)CC2)C1c1ccc(F)c(F)c1 (configuration not stated) |  |
| 21 nM | 0.2 nM | > 55 | 7.5 nM | COC(=O)C1=C(C)NC(=O)N(C(=O)NCCCN2CCN(c3ccccc3)CC2)C1c1ccc(F)c(F)c1 (configuration not stated) |  |
| 290 nM | 0.7 nM | > 70 | 170 nM | CC(=O)C1=C(C)NC(=O)N(C(=O)NCCCN2CCN(c3ccccc3C(N)=O)CC2)C1c1ccc(F)c(F)c1 (configuration not stated) |  |
| 32 nM | 0.01 nM | > 23000 | 23 nM | COC(=O)C1=C(C)NC(=O)N(C(=O)NCCCN2CCN(c3ccccc3[N+](=O)[O-])CC2)C1c1ccc(F)c(F)c1 (configuration not stated) |  |
| 12 nM and 15 nM | 0.1 nM and 0.08 nM | > 1300 | 15 nM | COC(=O)C1=C(C)NC(=O)N(C(=O)NCCCN2CCN(c3ccccc3C#N)CC2)C1c1ccc(F)c(F)c1 (configuration not stated) |  |
| 34 nM | 0.02 nM | > 17000 | 49 nM | COC(=O)C1=C(C)NC(=O)N(C(=O)NCCCN2CCN(c3ccccc3[N+](=O)[O-])C[C@@H]2C)C1c1ccc(F)c(F)c1 (some centres not stated) |  |
| 1800 nM | 430 nM | > 2 | 1300 nM | COC(=O)C1=C(C)NC(=O)N(C(=O)NCCCN2CCN(c3ccc(C(C)=O)cc3)CC2)C1c1ccc(F)c(F)c1 (configuration not stated) |  |
| 480 nM | 14 nM | > 15 | 410 nM | COC(=O)C1=C(C)NC(=O)N(C(=O)NCCCN2CCN(c3ccc(OC)cc3)CC2)C1c1ccc(F)c(F)c1 (configuration not stated) |  |
| 340 nM | 12 nM | > 40 | 150 nM | COC(=O)C1=C(C)NC(=O)N(C(=O)NCCCN2CCN(c3cccc([N+](=O)[O-])c3)CC2)C1c1ccc(F)c(F)c1 (configuration not stated) |  |
| 31 nM | 0.6 nM | > 65 | 16 nM | COC(=O)C1=C(C)NC(=O)N(C(=O)NCCCN2CCN(c3ccccc3O)CC2)C1c1ccc(F)c(F)c1 (configuration not stated) |  |
| 31 nM | 0.1 nM | > 360 | 18 nM | COC(=O)C1=C(C)NC(=O)N(C(=O)NCCCN2CCN(c3ccccc3OC)CC2)C1c1ccc(F)c(F)c1 (configuration not stated) |  |
| 91 nM | 0.1 nM | > 1900 | 32 nM | CCC1=C(C(=O)OC)C(c2ccc(F)cc2F)N(C(=O)NCCCN2CCN(c3ccccc3C(N)=O)CC2)C(=O)N1 (configuration not stated) |  |
| 30 nM | 0.2 nM | > 85 | 25 nM | COC(=O)C1=C(C)NC(=O)N(C(=O)NCCCN2CCN(c3ccccc3C(=O)OC)CC2)C1c1ccc(F)c(F)c1 (configuration not stated) |  |
| 140 nM | 0.1 nM | > 4500 | 100 nM | COCC1=C(C(=O)OC)C(c2ccc(F)c(F)c2)N(C(=O)NCCCN2CCN(c3ccccc3C(N)=O)CC2)C(=O)N1 (configuration not stated) |  |
| 190 nM | 0.1 nM | > 660 | 130 nM | COCC1=C(C(=O)OC)C(c2cc(F)c(F)cc2F)N(C(=O)NCCCN2CCN(c3ccccc3C(N)=O)CC2)C(=O)N1 (configuration not stated) |  |
| 9.8 nM | 0.3 nM | > 110 | 17 nM | COC(=O)C1=C(C)NC(=O)N(C(=O)NCCCN2CCN(c3ccccc3C)CC2)C1c1ccc(F)c(F)c1 (configuration not stated) |  |
| 52 nM | 0.8 nM | > 65 | 17 nM | COC(=O)C1=C(C)NC(=O)N(C(=O)NCCCN2CCN(c3ccc(Cl)cc3)CC2)C1c1ccc(F)c(F)c1 (configuration not stated) |  |
| 1100 nM | 1.3 nM | > 600 | 720 nM | CCC1=C(C(N)=O)C(c2ccc(F)cc2F)N(C(=O)NCCCN2CCN(c3ccccc3C(N)=O)CC2)C(=O)N1 (configuration not stated) |  |
| 14 nM | 0.1 nM | > 210 | 8.8 nM | CCOc1ccccc1N1CCN(CCCNC(=O)N2C(=O)NC(C)=C(C(=O)OC)C2c2ccc(F)c(F)c2)CC1 (configuration not stated) |  |
| 37 nM | 0.7 nM | > 195 | 8.4 nM | COC(=O)C1=C(C)NC(=O)N(C(=O)NCCCN2CCN(c3cccc(Cl)c3)CC2)C1c1ccc(F)c(F)c1 (configuration not stated) |  |

| SMILES | Ki [1] | Ki [2] | Fold selectivity [3] | Ki [4] | also measured |
| --- | --- | --- | --- | --- | --- |
| COC(=O)C1=C(C)NC(=O)N(C(=O)NCCCN2CCN(c3ccccc3C(N)=O)CC2)C1c1ccc(F)c(F)c1 (configuration not stated) | 250 nM and 310 nM | 0.12 nM and 0.26 nM | > 3000 | 190 nM and 135 nM | bioavailability [5]: 4%; bioavailability [6]: 13%; Duration of action [7]: > 4 h; half-life [8]: 2.4 h; half-life [9]: 2 h; Kb [10]: 0.3 nM; Ki [11]: > 30000 nM; AD50 [12]: 0.022 mg/kg |
| CCC1=C(C(N)=O)C(c2ccc(F)c(F)c2)N(C(=O)NCCCN2CCC(C(=O)OC)(c3ccccc3)CC2)C(=O)N1 (configuration not stated) |  |  | > 3200 |  | Duration of action [7]: > 4 h; Kb [10]: 0.4 nM; Kb [13]: > 1000 nM; AD50 [12]: 0.02 mg/kg |
